Test results from ChEMBL document CHEMBL4316599, “Synthesis, in vitro and in vivo biological evaluation of substituted 3-(5-imidazo[2,1-b]thiazolylmethylene)-2-indolinones as new potent anticancer agents” (Eur J Med Chem, 2019).
The source made the active and inactive calls. The rule behind the calls is not given here.

What was measured:
[1] = tested on: CNS carcinoma cell; assay: Cytotoxicity against human CNS cancer cells after 48 hrs by SRB assay; type: functional
Procedure, shortened: (§1)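 NCI-60 screen: single-dose pass at 10^-5 M, then a five-concentration assay from 10^-9 to 10^-4 M (highest 100 μM). Exposure was 48 h under standard NCI protocols. GI50, TGI and LC50 were derived per cell line and averaged by subpanel. Repeated tests are the mean of two experiments.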

[2] = tested on: Melanoma cell line; assay: Cytotoxicity against human melanoma cells after 48 hrs by SRB assay; type: functional; procedure, shortened: as §1
[3] = tested on: NSCLC; assay: Cytotoxicity against human NSCLC cells after 48 hrs by SRB assay; type: functional; procedure, shortened: as §1
[4] = tested on: Prostatic carcinoma cell; assay: Cytotoxicity against human prostate cancer cells after 48 hrs by SRB assay; type: functional; procedure, shortened: as §1
[5] = tested on: Breast carcinoma cell; assay: Cytotoxicity against human breast cancer cells after 48 hrs by SRB assay; type: functional; procedure, shortened: as §1
[6] = Cytotoxicity against human PBL after 72 hrs by MTT assay; type: cell-based; conditions: peripheral blood lymphocytes (PBL)
Procedure, shortened: (§2)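 Lymphocytes from healthy donors were isolated on a Lymphoprep gradient and held overnight in RPMI-1640 with 10% FBS. Non-adherent cells were set at 5×10^5 cells/mL, either resting or stimulated with 2.5 μg/mL PHA. Cells were exposed to a range of compound concentrations for 72 h and viability read by MTT. GI50 is the mean ± SEM of three separate experiments.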

[7] = Cytotoxicity against human PHA-stimulated PBL after 72 hrs by MTT assay; type: cell-based; conditions: PHA-stimulated peripheral blood lymphocytes (PBL); procedure, shortened: as §2
[8] = tested on: K562; assay: Cytotoxicity against human K562 cells after 48 hrs by SRB assay; type: functional, cell-based
[9] = tested on: K562; assay: Cell cycle arrest in human K562 cells assessed as mitotic index at IC50 by Giemsa staining-based assay (reference value: 3%); type: functional
[10] = tested on: K562; assay: Cell cycle arrest in human K562 cells assessed as mitotic index at 5 times IC50 by Giemsa staining-based assay (reference value: 3%); type: functional
[11] = tested on: HeLa; assay: Cell cycle arrest in human HeLa cells assessed as decrease in p-cdc25c expression at 50 to 250 nM after 24 hrs by Western blot analysis; type: functional, cell-based
Procedure, shortened: (§3)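 HeLa cells treated 24 h, washed in ice-cold PBS and lysed on ice 30 min. Lysates were spun at 15000 x g, 4 °C. 10 µg protein run on SDS-PAGE and blotted to PVDF. Blots were blocked in 5% BSA overnight at 4 °C and probed 2 h at room temperature. Detection by HRP-secondary and ECL, with bands normalized to β-actin as fold of untreated. Three independent experiments, one-way ANOVA/Dunnett.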

[12] = tested on: HeLa; assay: Cell cycle arrest in human HeLa cells assessed as decrease in cdc2 phosphorylation at 50 to 250 nM after 24 hrs by Western blot analysis; type: functional, cell-based; procedure, shortened: as §3
[13] = tested on: HeLa; assay: Induction of apoptosis in human HeLa cells at 250 nM after 24 to 48 hrs by Annexin V-FITC/propidium iodide staining-based flow cytometric analysis; type: functional, cell-based
Procedure, shortened: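 HeLa cells exposed 24 or 48 h to 250, 500 or 1000 nM; annexin-V-FITC plus PI double staining for surface phosphatidylserine and DNA, measured by flow cytometry. Mean ± SEM of three independent experiments.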

[14] = tested on: A549; assay: Induction of apoptosis in human A549 cells at 25 nM after 24 to 48 hrs by Annexin V-FITC/propidium iodide staining-based flow cytometric analysis; type: functional, cell-based
Procedure, shortened: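 A549 cells treated 24 or 48 h at 12.5–100 nM, then double-stained with annexin-V-FITC and PI. Phosphatidylserine exposure was read by flow cytometry. Mean ± SEM of three independent experiments.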

[15] = tested on: HeLa; assay: Induction of mitochondrial membrane depolarization in human HeLa cells at 250 to 500 nM after 6 to 48 hrs by JC-1 staining-based assay; type: functional, cell-based; conditions: TDE = time-dependent effect
Procedure, shortened: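 HeLa cells treated at 250-500 nM for 6, 12, 24 or 48 h, then stained with JC-1. Percentage of cells with low mitochondrial membrane potential measured by flow cytometry. Mean ± SEM of three independent experiments.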

[16] = tested on: HeLa; assay: Induction of ROS generation in human HeLa cells at 250 nM after 12 to 24 hrs by H2-DCFDA staining-based assay; type: functional, cell-based
Procedure, shortened: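 HeLa cells treated 6, 12, 24 or 48 h, then loaded with H2-DCFDA and analysed by flow cytometry for ROS. Mean ± SEM of three independent experiments, compared against control.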

[17] = tested on: HeLa; assay: Induction of apoptosis in human HeLa cells assessed as increase in caspase-9 activity at 50 to 250 nM after 24 hrs by Western blot analysis; type: functional, cell-based; procedure, shortened: as §3
[18] = tested on: HeLa; assay: Induction of apoptosis in human HeLa cells assessed as increase in caspase-3 activity at 50 to 250 nM after 24 hrs by Western blot analysis; type: functional, cell-based; procedure, shortened: as §3
[19] = tested on: HeLa; assay: Induction of apoptosis in human HeLa cells assessed as decrease in Mcl-1 levels at 50 to 250 nM after 24 hrs by Western blot analysis; type: functional, cell-based; procedure, shortened: as §3
[20] = tested on: E0771; assay: Growth inhibition of mouse E0771 cells after 72 hrs by MTT assay; type: functional; conditions: E0771, 72 h
Procedure, shortened: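 Murine BL6-B16 melanoma and EO771 breast tumor cells were exposed to compound for 72 h. GI50 is reported ± error.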

[21] = tested on: B16-BL6; assay: Antitumor activity mouse B16-BL6 cells implanted in C57BL/6 mouse assessed tumor growth inhibition at 7.5 mg/kg, ip dosed every other day for 18 days relative to control; type: functional; conditions: 432 h, read-out: TGI
Procedure, shortened: (§4)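 Syngeneic allograft: C57BL/6 mice, six weeks old, given 2.5×10^5 BL6-B16 or E0771 cells subcutaneously in the dorsolateral flank in PBS. Dosing began at about 100 mm³. Test compound or reference was given intraperitoneally every other day in 50 μL DMSO, with DMSO vehicle controls. Tumor volume was compared with the vehicle group, 5 animals per group, mean ± SEM, by 2-way ANOVA with Bonferroni correction.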

[22] = tested on: E0771; assay: Antitumor activity mouse E0771 cells implanted in C57BL/6 mouse assessed tumor growth inhibition at 7.5 mg/kg, ip dosed every other day for 20 days relative to control; type: functional; conditions: 480 h, read-out: TGI; procedure, shortened: as §4
[23] = Toxicity in C57BL/6 mouse implanted with mouse E0771 cells assessed as effect on body weight at 7.5 to 15 mg/kg, ip dosed every day for 20 days; type: organism-based; conditions: in vivo, 480 h, in the assay text read “every other day” for “every day”
Procedure, shortened: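 C57BL/6 mice, six weeks old, received 2.5×10^5 BL6-B16 or E0771 cells s.c. in the dorsolateral flank in PBS. Dosing began once tumours reached about 100 mm³: 7.5 or 15 mg/kg i.p. every other day in 50 μL DMSO. Vehicle and CA-4P 30 mg/kg served as controls. Body weight was monitored, with 5 animals per group.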

[24] = tested on: K562; assay: Cytotoxicity against human K562 cells after 16 hrs by SRB assay; conditions: K562, 16 h
[25] = read-out: LC50 (the source's name)

O=C1Nc2c(ccc3ccccc23)C1=Cc1c(-c2ccncc2)nc2sccn12
GI50 [1]: 0.04 µM | TGI [1]: 79.8 µM | CC50 [1, 25]: 94.3 µM | GI50 [2]: 7.16 µM | TGI [2]: 72.9 µM | CC50 [2, 25]: 95.3 µM | GI50 [3]: 11.1 µM | LC50 [3]: 97.9 µM | TGI [3]: 79.9 µM | GI50 [4]: 0.02 µM | TGI [4]: 55.9 µM | CC50 [4, 25]: 80.1 µM | GI50 [5]: 0.04 µM | LC50 (concentration killing 50% of cells) [5]: 99 µM | TGI [5]: 71.3 µM | GI50 at 72 h [6]: 4.5 µM | GI50 at 72 h [7]: 5.5 µM | Activity [8]: Dose-dependent effect | Activity [9]: 12% | Activity [10]: 35% | Activity [11]: Active | Activity [12]: Active | Activity [13]: Active | Activity [14]: Active | Activity [15]: Tde | Activity [16]: Active | Activity [17]: Active | Activity [18]: Active | Activity [19]: Active | GI50 [20]: 0.015 µM | inhibition in vivo at 7.5 mg/kg [21]: 18% | inhibition in vivo at 7.5 mg/kg [22]: 51.8% | Activity [23]: Non-Toxic | IC50 [24]: 0.03 µM
